Structures are written as SMILES. Calls of active or inactive are those of the source. The rule behind the calls is not given here.

Common to all, as to type: cell-based
In one series the test system is SK-N-BE(2). Kind of series: Cytotoxicity in human SKNBE2 cells assessed as reduction in cell viability at 0.01 to 100 uM incubated for 18 hrs by Cell Titer-Glo assay. Particulars: dose 0.01-100 µM. In short, it runs like this: (§1)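 Cells seeded at 1.5 million per 10-cm dish. Next day they were replated at 10,000 cells/well and rested 4 h. Ligand or vehicle (water, ethanol or DMSO, by ligand) was added in dose-response format in quadruplicate. After 18 h, viability was read by CellTiter-Glo luminescence. Data are mean ± s.e.m., generally representative of 2 independent experiments. One-way ANOVA versus vehicle.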
(In general: In ATP-based viability assays light output follows the ATP content of the culture.)

Series [1] deals with PC-12. Kind of series: Cytotoxicity in rat PC-12 cells assessed as reduction in cell viability at 0.01 to 100 uM incubated for 18 hrs by Cell Titer-Glo assay. Particulars: pc-12, 18 h, dose 0.01-100 µM. In short, it runs like this: as §1
Another series deals with HEK-293T. Kind of series: Cytotoxicity in human HEK293T cells assessed as reduction in cell viability at 0.01 to 100 uM incubated for 18 hrs by Cell Titer-Glo assay. The conditions noted are these: dose 0.01-100 µM. Put shortly: as §1
The test system of series [2] is PC-12. Put plainly: Modulation of Gal4-fused VP16 expressed in PC12 cells co-transfected with UAS repoter gene assessed as increase in luciferase activity at 0.01 to 100 uM incubated for 18 hrs by luciferase reporter gene assay. Particulars: Human alphaherpesvirus 2, filed as modulator, dose 0.01-100 µM. Put shortly: (§2)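 Cells in 10-cm dishes were transfected with Gal4-VP16 expression plasmid (2 μg) plus 5xUAS-luciferase reporter (2 μg) for 18 h. They were replated at 10,000 cells/well for 4 h, then given ligand or vehicle (water, ethanol or DMSO) in quadruplicate for 18 h. Luciferase was read with Britelite Plus. Fold change is versus vehicle-treated cells, with one-way ANOVA versus vehicle.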
(In a reporter assay the amount or activity of a reporter protein is the signal.)

The subject of a further series is HEK293T. Put plainly: Modulation of Gal4-fused VP16 expressed in HEK293T cells co-transfected with UAS repoter gene assessed as increase in luciferase activity at 0.01 to 100 uM incubated for 18 hrs by luciferase reporter gene assay. Particulars: Human alphaherpesvirus 2, filed as modulator, dose 0.01-100 µM. In short, it runs like this: as §2
Series [3] has as its target Nuclear receptor subfamily 4 group A member 2 (Homo sapiens) (UniProt P43354). Kind of series: Modulation of full length human Nurr1 expressed in SKNBE(2) cells co-transfected with RXRalpha and luciferase reporter plasmid harboring NurRE response element assessed as increase in luciferase activity at 100 uM incubated for 18 hrs by luciferase reporter gene assay. The conditions noted are these: SKNBE2, filed as modulator. In short, it runs like this:
(§3)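 SK-N-BE(2)-C cells were kept in 1:1 EMEM/F12 with 10% FBS at 37°C and 5% CO2. They were cotransfected with full-length Nurr1 (1 μg), full-length RXRα (1 μg) and 3xNBRE- or 3xNurRE-luc reporter (6 μg) for 18 h, replated at 10,000 cells/well for 4 h, and then treated with ligand or vehicle in quadruplicate for 18 h. The readout was luciferase luminescence as fold over vehicle, reported as mean ± s.e.m. (n=4) from 2 independent experiments, one-way ANOVA.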

The target is the same in series [4]. Put plainly: Modulation of full length human Nurr1 expressed in SKNBE(2) cells co-transfected with RXRalpha and luciferase reporter plasmid harboring NBRE response element assessed as increase in luciferase activity at 100 uM incubated for 18 hrs by luciferase reporter gene assay. Particulars: SKNBE2, filed as modulator. Put shortly:
as §3

Series [5] shares this target. Kind of series: Modulation of full length human Nurr1 expressed in PC12 cells co-transfected with RXRalpha and luciferase reporter plasmid harboring NurRE response element assessed as increase in luciferase activity at 100 uM incubated for 18 hrs by luciferase reporter gene assay. Particulars: PC-12, filed as modulator. Put shortly: (§4)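 PC12 cells were grown at 37°C and 5% CO2 in […] medium with 15% horse serum and 2.5% FBS. They were transfected with full-length Nurr1 (1 μg) plus full-length RXRα (1 μg) and 3xNBRE- or 3xNurRE-luciferase reporter (6 μg) for 18 h, then replated at 10,000 cells/well for 4 h. Ligand or vehicle (water, ethanol or DMSO) was added in quadruplicate for 18 h. Luminescence was read as fold change over vehicle. Results are mean ± s.e.m., n=4, from 2 independent experiments, analysed by one-way ANOVA against vehicle.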

Series [6] has the same target. Kind of series: Modulation of full length human Nurr1 expressed in HEK293T cells co-transfected with RXRalpha and luciferase reporter plasmid harboring NurRE response element assessed as increase in luciferase activity at 100 uM incubated for 18 hrs by luciferase reporter gene assay. The conditions noted are these: filed as modulator. In short, it runs like this:
(§5)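 Full-length Nurr1 plasmid, alone (2 μg) or 1 μg plus full-length RXRα (1 μg), cotransfected with 3xNBRE- or 3xNurRE-luciferase reporter (6 μg) using Lipofectamine 2000, 18 h. Cells replated at 10,000/well for 4 h. Four ligand concentrations, or vehicle (water, ethanol or DMSO), added in quadruplicate for 18 h. Luciferase read. Fold change vs vehicle, mean ± s.e.m., one-way ANOVA vs vehicle.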

Series [7] has the same target. Kind of series: Modulation of full length human Nurr1 expressed in HEK293T cells co-transfected with RXRalpha and luciferase reporter plasmid harboring NBRE response element assessed as increase in luciferase activity at 100 uM incubated for 18 hrs by luciferase reporter gene assay. The conditions noted are these: filed as modulator. In short, it runs like this:
as §5

Series [8] shares this target. Put plainly: Modulation of full length human Nurr1 expressed in SKNBE(2) cells co-transfected with luciferase reporter plasmid harboring NurRE response element assessed as increase in luciferase activity at 100 uM incubated for 18 hrs by luciferase reporter gene assay. The conditions noted are these: SKNBE2, filed as modulator.
Series [9] has the same target. Put plainly: Modulation of full length human Nurr1 expressed in SKNBE(2) cells co-transfected with luciferase reporter plasmid harboring NBRE response element assessed as increase in luciferase activity at 100 uM incubated for 18 hrs by luciferase reporter gene assay. Particulars: SKNBE2, filed as modulator. In short, it runs like this:
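Transfection of SK-N-BE(2)-C cells (1:1 EMEM/F12, 10% FBS, 37°C, 5% CO2) used full-length Nurr1 alone (2 μg, no RXRα) with 3xNBRE- or 3xNurRE-luciferase reporter (6 μg) for 18 h. Cells were replated at 10,000/well for 4 h, then exposed to ligand or vehicle in quadruplicate for 18 h. Luminescence was expressed as fold over vehicle, as mean ± s.e.m. (n=4) from 2 independent experiments, one-way ANOVA against vehicle.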

For series [10] the target is unchanged. Kind of series: Modulation of full length human Nurr1 expressed in PC12 cells co-transfected with luciferase reporter plasmid harboring NurRE response element assessed as increase in luciferase activity at 100 uM incubated for 18 hrs by luciferase reporter gene assay. Particulars: PC-12, filed as modulator. Put shortly: (§6)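 Here PC12 cells (FK-12 medium, 15% horse serum, 2.5% FBS, 37°C, 5% CO2) received full-length Nurr1 (2 μg) without RXRα, plus 3xNBRE- or 3xNurRE-luciferase reporter (6 μg), for 18 h. Cells were replated at 10,000/well for 4 h, then treated with ligand or vehicle in quadruplicate for 18 h. Luciferase luminescence was normalized to vehicle-treated cells. Results are mean ± s.e.m. (n=4) from 2 independent experiments, with one-way ANOVA against vehicle.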

Series [11] has the same target. Kind of series: Modulation of full length human Nurr1 expressed in PC12 cells co-transfected with luciferase reporter plasmid harboring NBRE response element assessed as increase in luciferase activity at 100 uM incubated for 18 hrs by luciferase reporter gene assay. The conditions noted are these: PC-12, filed as modulator. In short, it runs like this: as §6
Series [12] has the same target. Kind of series: Modulation of full length human Nurr1 expressed in HEK293T cells co-transfected with luciferase reporter plasmid harboring NurRE response element assessed as increase in luciferase activity at 100 uM incubated for 18 hrs by luciferase reporter gene assay. Particulars: filed as modulator. In short, it runs like this: as §5
Series [13] shares this target. Kind of series: Modulation of full length human Nurr1 expressed in HEK293T cells co-transfected with luciferase reporter plasmid harboring NBRE response element assessed as increase in luciferase activity at 100 uM incubated for 18 hrs by luciferase reporter gene assay. The conditions noted are these: filed as modulator. Put shortly: as §5
For series [14] the target is unchanged. Put plainly: Modulation of full length human Nurr1 expressed in PC12 cells co-transfected with RXRalpha and luciferase reporter plasmid harboring NBRE response element assessed as increase in luciferase activity at 100 uM incubated for 18 hrs by luciferase reporter gene assay. The conditions noted are these: PC-12, filed as modulator. Put shortly:
as §4

Nuclear receptor subfamily 4 group A member 2 (Homo sapiens), sequence (P43354 whole entry): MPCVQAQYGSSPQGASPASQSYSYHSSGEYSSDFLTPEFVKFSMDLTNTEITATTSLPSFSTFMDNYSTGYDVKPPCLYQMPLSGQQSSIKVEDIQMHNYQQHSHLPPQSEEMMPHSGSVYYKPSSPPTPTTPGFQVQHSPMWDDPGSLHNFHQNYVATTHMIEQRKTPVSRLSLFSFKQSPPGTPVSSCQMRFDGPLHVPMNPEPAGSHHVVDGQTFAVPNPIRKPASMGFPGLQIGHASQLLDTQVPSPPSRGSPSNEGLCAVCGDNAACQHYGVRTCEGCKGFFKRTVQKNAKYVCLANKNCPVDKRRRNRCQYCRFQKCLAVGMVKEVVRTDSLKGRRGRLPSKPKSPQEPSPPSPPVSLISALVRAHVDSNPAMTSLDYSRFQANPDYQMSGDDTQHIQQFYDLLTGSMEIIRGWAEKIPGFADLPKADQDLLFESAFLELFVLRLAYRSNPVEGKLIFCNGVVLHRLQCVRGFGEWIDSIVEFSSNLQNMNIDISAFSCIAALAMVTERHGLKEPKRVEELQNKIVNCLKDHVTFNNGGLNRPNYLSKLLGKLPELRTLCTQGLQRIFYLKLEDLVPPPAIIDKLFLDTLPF

`COCCOCc1ccc(-c2cc3onc(-c4ccccc4)c3c(=O)n2C)cc1`: the Activity entry in the series on SK-N-BE(2), with PC-12 [1] and in the series on HEK-293T was “Non-Toxic” throughout. For the same molecule, the outcome (in the series on PC-12 [2]; with HEK293T; in series [3]; in [4]; in series [5]; in [6]) was Active. Besides, the result in [7], in series [8], in series [9], in series [10], in series [11] and in [12] was Active. Besides, the outcome in series [13] and in [14] was Active.

(Values after ChEMBL document CHEMBL5030505, “Assessment of NR4A Ligands That Directly Bind and Modulate the Orphan Nuclear Receptor Nurr1” (J Med Chem, 2020).)
